By IC50 is commonly meant the concentration that inhibits the measured activity by half. A high value points to weaker potency in that assay.

These results are taken from ChEMBL document CHEMBL5712090, “Therapeutic targeting of p300/CBP HAT domain for the treatment of NUT midline carcinoma” (Oncogene, 2020).

The subject of experiment [1] is HCC2429. Nature of the experiment: Antiproliferative activity against human HCC2429 cells for 72 hrs incubation measured by Celltiter Glo Cell Viability assay. The experiment is classed as functional, cell-based. The following applies: HCC2429, 72 h. The procedure, abridged:
(§1)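 Cells exposed to inhibitor over 10 nM–25 µM for 72 h; viability read by CellTiter Glo luminescence. IC50 taken from dose-response curve fit. Mean ± SD of three technical replicates.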
(In general: Cellular ATP, detected with luciferase, serves as a proxy for viable cell number.)

The nature of experiment [2]: Antiproliferative activity against human 00-143 cells for 72 hrs incubation measured by Celltiter Glo Cell Viability assay. It counts as functional, cell-based. As to conditions: 00-143, 72 h. The procedure, abridged: as §1
Experiment [3] concerns Ty-82. The experiment is described as follows: Antiproliferative activity against human Ty-82 cells for 72 hrs incubation measured by Celltiter Glo Cell Viability assay. The experiment is classed as functional, cell-based. The following applies: TY82, 72 h. The procedure, abridged: as §1
Experiment [4] has as its system HCC2429. Nature of the experiment: Inhibition of p300/CBP in human HCC2429 cells assessed as H3K27ac protein acetylation at 1 microM for 3 days by immunofluorescence analysis. The experiment is classed as cell-based. The following applies: time 3.0 day. The procedure, abridged: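 HCC2429 cells treated 3 days with 1 µM or DMSO. H3K27ac, BRD4-NUT and wild-type BRD4 imaged by immunofluorescence.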

The subject of experiment [5] is HCC2429. The experiment is described as follows: Inhibition of p300/CBP in human HCC2429 cells assessed as H3K27ac protein acetylation at MYC promoter and TP63 enhancer region with 1 microM for 3 days by ChIP analysis. The experiment is classed as cell-based. As to conditions: time 3.0 day. The procedure, abridged:
(§2)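 HCC2429 cells held 3 days at 1 µM or DMSO. Chromatin precipitated with H3K27ac, NUT or normal rabbit IgG antibodies. MYC promoter and TP63 enhancer quantified by qPCR as fold enrichment over IgG. Mean ± SEM, four independent experiments.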

Experiment [6] concerns HCC2429. Nature of the experiment: Inhibition of p300/CBP in human HCC2429 cells assessed as BRD4-NUT level at MYC promoter and TP63 enhancer region with 1 microM for 3 days by ChIP analysis. It counts as cell-based. The following applies: time 3.0 day. The procedure, abridged:
as §2

Experiment [7] has as its system HCC2429. The experiment is described as follows: Downregulation of MYC mRNA level in human HCC2429 cells for 48 hrs treatment by qRT-PCR analysis. The experiment is classed as functional, cell-based. The procedure, abridged: (§3)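 HCC2429 cells treated at indicated concentrations for 48 h. MYC, CCAT1 and TP63 mRNA measured by quantitative RT-PCR.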
A general note: Quantitative PCR measures a nucleic acid by following its amplification.

For experiment [8], the system named is HCC2429. The experiment is described as follows: Downregulation of CCAT1 mRNA level in human HCC2429 cells for 48 hrs treatment by qRT-PCR analysis. The experiment is classed as functional, cell-based. The procedure, abridged: as §3
In experiment [9] the test system is HCC2429. The experiment is described as follows: Downregulation of TP63 mRNA level in human HCC2429 cells for 48 hrs treatment by qRT-PCR analysis. It counts as functional, cell-based. The procedure, abridged: as §3
In experiment [10] the test system is HCC2429. The experiment is described as follows: Downregulation of MYC protein level in human HCC2429 cells for 48 hrs treatment by qRT-PCR analysis. The experiment is classed as functional, cell-based. The following applies: in the assay text read “immunoblot analysis” for “qRT-PCR analysis”. The procedure, abridged: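 HCC2429 cells treated at indicated concentrations for 48 h. MYC and H3K27ac protein assessed by immunoblot.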

Experiment [11] has as its system HCC2429. The experiment is described as follows: Induction of squamous differentiation in human HCC2429 cells assessed as accumulation of pan-keratin in cytoplasm at 0.5 microM for 5 days by immunofluorescence staining method. The experiment is classed as functional, cell-based. As to conditions: time 5.0 day. The procedure, abridged:
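HCC2429 cells exposed 5 days to 0.5 µM. Cytokeratin detected by immunofluorescence.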

In experiment [12] the test system is HCC2429. The experiment is described as follows: Induction of squamous differentiation in human HCC2429 cells assessed as flattening of cells at 0.5 microM for 5 days by immunofluorescence staining method. It counts as functional, cell-based. The following applies: time 5.0 day.
Experiment [13] has as its system HCC2429. Nature of the experiment: Induction of cell cycle arrest in human HCC2429 cells assessed as G1 cell cycle arrest at 0.5 microM incubated for 24 hrs by flow cytometry analysis. It counts as functional, cell-based. The procedure, abridged:
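HCC2429 cells exposed to 0.5 or 1 µM for 24, 48 and 72 h, then analysed by flow cytometry. Mean ± SEM, three independent experiments.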
For orientation: Flow cytometry measures light scatter and fluorescence of single cells or particles in a stream.

The test system of experiment [14] is HCC2429. Nature of the experiment: Induction of apoptosis in human HCC2429 cells assessed as cleaved caspase-3 expression at 0.5 microM incubated for 48 hrs by immunoblot analysis. The experiment is classed as functional, cell-based. The procedure, abridged: (§4)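 HCC2429 cells given 0.5 or 1 µM for 24, 48 and 72 h. Cleaved caspase-3 detected by immunoblot.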

Experiment [15] relates to HCC2429. Nature of the experiment: Induction of apoptosis in human HCC2429 cells assessed as cleaved caspase-3 expression at 0.5 microM incubated for 72 hrs by immunoblot analysis. It counts as functional, cell-based. The procedure, abridged:
as §4

For experiment [16], the system named is HCC2429. Nature of the experiment: Induction of apoptosis in human HCC2429 cells assessed as cleaved caspase-3 expression at 250 nM incubated for 72 hrs in presence of JQ1 by immunoblot analysis. It counts as functional, cell-based. The procedure, abridged: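 HCC2429 cells treated 72 h with 250 nM alone, 50 nM JQ1 alone, or both combined. Cleaved caspase-3 detected by immunoblot.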

The subject of experiment [17] is HCC2429. Nature of the experiment: Inhibition of colony formation in human HCC2429 cells assessed as inhibition in colony formation at 250 nM incubated for 72 hrs in presence of JQ1 by crystal violet staining based assay. The experiment is classed as functional, cell-based. The procedure, abridged: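 HCC2429 cells incubated 72 h with 250 nM, 50 nM JQ1, or both. Colony formation then scored.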

Experiment [18] concerns HCC2429. The experiment is described as follows: Induction of cell differentiation in human HCC2429 cells assessed as c-fos mRNA level at 250 nM for 5 days in presence of JQ1 by qRT-PCR analysis. The experiment is classed as functional, cell-based. As to conditions: time 5.0 day. The procedure, abridged:
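HCC2429 cells given 250 nM, 50 nM JQ1, or the combination for 5 days. KRT10, KRT14, TGM1 and c-fos mRNA by qRT-PCR. Mean ± SEM of three independent experiments.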

For experiment [19], the system named is TC-797. Nature of the experiment: Induction of squamous differentiation in human TC-797 cells assessed as change in cell phenotype at 0.5 microM for 5 days by immunofluorescence staining method. The experiment is classed as functional, cell-based. The following applies: time 5.0 day.
Experiment [20] has as its system PER-403. Nature of the experiment: Induction of squamous differentiation in human PER-403 cells assessed as change in cell phenotype at 0.5 microM for 5 days by immunofluorescence staining method. It counts as functional, cell-based. As to conditions: time 5.0 day.
Experiment [21] deals with HCC2429. The experiment is described as follows: Induction of cell differentiation in human HCC2429 cells assessed as increase in c-fos mRNA level at 0.5 microM for 5 days by qRT-PCR analysis.
The subject of experiment [22] is HCC2429. The experiment is described as follows: Induction of cell differentiation in human HCC2429 cells assessed as increase in involucrin-protein level at 0.5 microM for 5 days by immunoblot analysis.

Activity calls are given as the source filed them. The calls are words filed in the database; no cut-off is given here.

As to `CNC(=O)Nc1ccc2c(c1)CC[C@@]21OC(=O)N(CC(=O)N(Cc2ccc(F)cc2)[C@@H](C)C(F)(F)F)C1=O` [A-485], the IC50 stood at 750 nM in experiment [1], 980 nM in experiment [2] and 210 nM in experiment [3]. In addition, the inhibition result in experiment [4], in [5], in experiment [6] and in experiment [17] was “Active” throughout. Moreover, the outcome in [7], in experiment [8], in [9], in [10], in [11] and in experiment [12] was Active. In addition, the outcome in [13], in experiment [14], in [15], in [16], in [18] and in experiment [19] was Active. The outcome in experiment [20], in experiment [21] and in [22] was Active.
